According to paper PMC8682075 (Biochimie, 2020):
Entries after “also recorded” stand apart in the source; their conditions may differ. Blank lines part the entries; values can stand above or below the compound they belong to.

How the values were obtained:
MMUT WT = biological target: T1, MMUT WT (Homo sapiens, UniProt P22033); assay: Activity screen; assay type: biochemical; conditions: cobamide 1 μM, MMUT WT 0.01 μM, 30 minutes
T1 sequence (P22033 33-750): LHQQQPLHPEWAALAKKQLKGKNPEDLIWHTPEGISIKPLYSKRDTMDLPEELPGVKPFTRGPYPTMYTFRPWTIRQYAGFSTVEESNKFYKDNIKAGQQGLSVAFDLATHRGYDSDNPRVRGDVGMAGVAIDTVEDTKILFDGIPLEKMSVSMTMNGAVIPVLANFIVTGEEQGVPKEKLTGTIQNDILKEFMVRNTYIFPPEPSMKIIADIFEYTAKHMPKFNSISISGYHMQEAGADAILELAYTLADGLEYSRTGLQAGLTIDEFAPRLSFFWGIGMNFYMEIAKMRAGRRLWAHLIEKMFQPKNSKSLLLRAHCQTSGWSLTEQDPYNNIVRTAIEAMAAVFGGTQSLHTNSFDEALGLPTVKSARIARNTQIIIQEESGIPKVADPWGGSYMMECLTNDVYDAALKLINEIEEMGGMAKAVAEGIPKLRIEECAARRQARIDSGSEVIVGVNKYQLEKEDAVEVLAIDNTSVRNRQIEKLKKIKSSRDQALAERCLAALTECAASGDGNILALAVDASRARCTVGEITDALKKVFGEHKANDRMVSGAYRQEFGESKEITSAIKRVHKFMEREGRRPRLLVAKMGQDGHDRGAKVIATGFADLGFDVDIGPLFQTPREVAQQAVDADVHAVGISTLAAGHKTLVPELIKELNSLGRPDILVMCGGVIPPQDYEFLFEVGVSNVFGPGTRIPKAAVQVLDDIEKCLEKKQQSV
In short: (§1)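 At 30 °C, reaction was started with thiokinase, MgCl₂, ADP and methylmalonyl-CoA. Final levels were cofactor 1 μM and (R)-methylmalonyl-CoA 2 mM. Enzyme was WT 0.01 μM, G717V 1 μM, other variants 0.1 μM. After 30 min, an aliquot went into 2.5 mM DTNB; CoA was taken from A412 (ε 14,150 M⁻¹ cm⁻¹).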

[1] = biological target: T2, MMUT (methylmalonyl-CoA mutase) (Homo sapiens, UniProt P22033); assay: Cobamide equilibrium binding by quenching of intrinsic protein fluorescence; conditions: for binding to MMUT (in words): micromolar cobamide concentrations
T2 sequence (P22033 33-750): T1 sequence (P22033 33-750)
In short: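 Fluorescence quenching used MMUT at 0.2 μM, from N-terminal His-tag (E. coli BL21(DE3)pLysS) and C-terminal His-tag preparations. Adenosylated cofactor was titrated at 0.19–2.5 μM or 0.23–2.5 μM, depending on cofactor class. Plate-reader excitation/emission was 282/340 nm. Kd came from a quadratic fit allowing for ligand depletion. Values were averaged over ≥5 technical replicates from ≥2 independent experiments.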

[2] = system: Human intrinsic factor (IF); conditions: cited from earlier work
[3] = biological target: T2, MMUT (methylmalonyl-CoA mutase); assay: Coupled thiokinase/DTNB spectrophotometric MMUT activity assay; assay type: biochemical; conditions: for MMUT activity with the cobamide (in words): coupled spectrophotometric assay; for KM, app relative to AdoCbl: higher than AdoCbl
In short: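 In the coupled kinetic assay, succinyl-CoA was converted by thiokinase to CoA, which was detected spectrophotometrically with DTNB. C-terminally His-tagged MMUT was at 10 nM. Enzymatically made (R)-methylmalonyl-CoA was fixed at 4 mM. Adenosylated cofactor was varied per cofactor, from 0.031 μM at lowest to 12 μM at highest. K_M,app and k_cat come from ≥5 replicates over ≥2 independent experiments and two biological samples.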

[4] = biological target: T2, MMUT (methylmalonyl-CoA mutase); assay: Binding kinetics by stopped-flow fluorescence spectroscopy; conditions: MMUT 0.2 μM, cobamide 4.8 – 16.2 μM (to 24.3 μM for Ado[Phe]Cba)
In short: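 Stopped-flow fluorimetry used C-terminally His-tagged MMUT at 0.2 μM final after mixing. Adenosylated cofactor was added at 4.8, 7.2, 10.8 and 16.2 μM (24.3 μM for one cofactor). Excitation was 282 nm, with emission through a 320 nm long-pass filter. Traces, minus the buffer-addition control, were fitted to first-order exponential decay to give k_obs. k_on was the slope of k_obs versus concentration, from four technical replicates.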

[5] = system: MMUT variants G648D, V633G, G717V, P86L, Y100C, Y231N; assay: Activity screen; assay type: biochemical, human; conditions: cobamide 1 μM, variants 0.1 μM (G717V 1 μM), 30 minutes
In short: as §1

Compound: C/C1=C2/[N-][C@H]([C@H](CC(N)=O)[C@@]2(C)CCC(=O)NC[C@@H](C)OP(=O)([O-])O[C@H]2[C@@H](O)[C@@H](n3cnc4nc(C)nc(N)c43)O[C@@H]2CO)[C@]2(C)N=C(/C(C)=C3N=C(/C=C4N=C1[C@@H](CCC(N)=O)C\4(C)C)[C@@H](CCC(N)=O)[C@]\3(C)CC(N)=O)[C@@H](CCC(N)=O)[C@]2(C)CC(N)=O.[CH2-][C@H]1O[C@@H](n2cnc3c(N)ncnc32)[C@H](O)[C@@H]1O.[Co+3] [Ado[2-MeAde]Cba, adenosyl-2-methyladeninylcobamide]
- IF binding relative to AdoCbl [2]: six orders of magnitude more weakly

Compound: C/C1=C2/[N-][C@H]([C@H](CC(N)=O)[C@@]2(C)CCC(=O)NC[C@@H](C)OP(=O)([O-])O[C@H]2[C@@H](O)[C@@H](n3cnc4cc(C)ccc43)O[C@@H]2CO)[C@]2(C)N=C(/C(C)=C3N=C(/C=C4N=C1[C@@H](CCC(N)=O)C\4(C)C)[C@@H](CCC(N)=O)[C@]\3(C)CC(N)=O)[C@@H](CCC(N)=O)[C@]2(C)CC(N)=O.[CH2-][C@H]1O[C@@H](n2cnc3c(N)ncnc32)[C@H](O)[C@@H]1O.[Co+3] [Ado[5-MeBza]Cba]
- activity of WT MMUT with the cobamide (in words) (MMUT WT): active
- MMUT activity with the cobamide (in words) [3]: active

Compound: C/C1=C2/[N-][C@H]([C@H](CC(N)=O)[C@@]2(C)CCC(=O)NC[C@@H](C)OP(=O)([O-])O[C@H]2[C@@H](O)[C@@H](Oc3ccccc3)O[C@@H]2CO)[C@]2(C)N=C(/C(C)=C3N=C(/C=C4N=C1[C@@H](CCC(N)=O)C\4(C)C)[C@@H](CCC(N)=O)[C@]\3(C)CC(N)=O)[C@@H](CCC(N)=O)[C@]2(C)CC(N)=O.[CH2-][C@H]1O[C@@H](n2cnc3c(N)ncnc32)[C@H](O)[C@@H]1O.[Co+3] [Ado[Phe]Cba, adenosylphenolylcobamide]
- activity of WT MMUT with the cobamide (in words) (MMUT WT): active
- MMUT activity with the cobamide (in words) [3]: active
- KM, app relative to AdoCbl [3]: 100 fold

Compound: C/C1=C2/[N-][C@H]([C@H](CC(N)=O)[C@@]2(C)CCC(=O)NC[C@@H](C)O)[C@]2(C)N=C(/C(C)=C3N=C(/C=C4N=C1[C@@H](CCC(N)=O)C\4(C)C)[C@@H](CCC(N)=O)[C@]\3(C)CC(N)=O)[C@@H](CCC(N)=O)[C@]2(C)CC(N)=O.[Co+3] [cobinamide]
- IF affinity (in words) [2]: low affinity

Compound: adenosyladeninylcobamide [Ado[Ade]Cba]
- IF binding relative to AdoCbl [2]: six orders of magnitude more weakly

Compound: cyano-5-hydroxybenzimidazolylcobamide [CN[5-OHBza]Cba]
- IF affinity, lower than affinity for CNCbl [2]: no more than 2 fold

Compound: cyano-para-cresolylcobamide [CN[Cre]Cba]
- IF affinity (in words) [2]: low affinity

Compound: cyanobenzimidazolylcobamide [CN[Bza]Cba]
- IF affinity, lower than affinity for CNCbl [2]: no more than 2 fold

Further lines, with some results ahead:

- activity of WT MMUT with the cobamide (in words) (MMUT WT): No activity
Compound: 3-deazaadeninylcobamide

- activity of WT MMUT with the cobamide (in words) (MMUT WT): No activity
Compound: 6-azabenzimidazolylcobamide

- activity of WT MMUT with the cobamide (in words) (MMUT WT): No activity
Compound: 6-methyladeninylcobamide

- binding to MMUT (in words) [1]: lower affinity than AdoCbl
Compound: C/C1=C2/[N-][C@H]([C@H](CC(N)=O)[C@@]2(C)CCC(=O)NC[C@@H](C)O)[C@]2(C)N=C(/C(C)=C3N=C(/C=C4N=C1[C@@H](CCC(N)=O)C\4(C)C)[C@@H](CCC(N)=O)[C@]\3(C)CC(N)=O)[C@@H](CCC(N)=O)[C@]2(C)CC(N)=O.[CH2-][C@H]1O[C@@H](n2cnc3c(N)ncnc32)[C@H](O)[C@@H]1O.[Co] [Ado-cobinamide]

- activity of WT MMUT with the cobamide (in words) (MMUT WT): active
- difference in Kd relative to AdoCbl [1]: ~ 25 fold
- MMUT activity with the cobamide (in words) [3]: active
- KM, app relative to AdoCbl [3]: 10 fold
Compound: C/C1=C2/[N-][C@H]([C@H](CC(N)=O)[C@@]2(C)CCC(=O)NC[C@@H](C)OP(=O)([O-])O[C@H]2[C@@H](O)[C@@H](n3cnc4ccccc43)O[C@@H]2CO)[C@]2(C)N=C(/C(C)=C3N=C(/C=C4N=C1[C@@H](CCC(N)=O)C\4(C)C)[C@@H](CCC(N)=O)[C@]\3(C)CC(N)=O)[C@@H](CCC(N)=O)[C@]2(C)CC(N)=O.[CH2-][C@H]1O[C@@H](n2cnc3c(N)ncnc32)[C@H](O)[C@@H]1O.[Co+3] [Ado[Bza]Cba]

- activity of WT MMUT with the cobamide (in words) (MMUT WT): active
- kon relative to AdoCbl (in words) [4]: about six times higher
- MMUT activity with the cobamide (in words) [3]: active
Compound: C/C1=C2/[N-][C@H]([C@H](CC(N)=O)[C@@]2(C)CCC(=O)NC[C@@H](C)OP(=O)([O-])O[C@H]2[C@@H](O)[C@@H](Oc3ccc(C)cc3)O[C@@H]2CO)[C@]2(C)N=C(/C(C)=C3N=C(/C=C4N=C1[C@@H](CCC(N)=O)C\4(C)C)[C@@H](CCC(N)=O)[C@]\3(C)CC(N)=O)[C@@H](CCC(N)=O)[C@]2(C)CC(N)=O.[CH2-][C@H]1O[C@@H](n2cnc3c(N)ncnc32)[C@H](O)[C@@H]1O.[Co+3] [Ado[Cre]Cba]
- binding to MMUT (in words) [1]: bound too strongly to measure a Kd value; also recorded: higher affinity for Ado[Cre]Cba than AdoCbl
- activity of MMUT variants with the cobamide (in words) [5]: supported activity to a large extent in all of the variants
- KM, app (in words) [3]: in the range of the benzimidazolyl cobamides

- activity of WT MMUT with the cobamide (in words) (MMUT WT): active
Compound: C/C1=C2/[N-][C@H]([C@H](CC(N)=O)[C@@]2(C)CCC(=O)NC[C@@H](C)OP(=O)([O-])O[C@H]2[C@@H](O)[C@@H](n3cnc4cccc(C)c43)O[C@@H]2CO)[C@]2(C)N=C(/C(C)=C3N=C(/C=C4N=C1[C@@H](CCC(N)=O)C\4(C)C)[C@@H](CCC(N)=O)[C@]\3(C)CC(N)=O)[C@@H](CCC(N)=O)[C@]2(C)CC(N)=O.[CH2-][C@H]1O[C@@H](n2cnc3c(N)ncnc32)[C@H](O)[C@@H]1O.[Co+3] [J, 7-methylbenzimidazolylcobamide]
- activity of MMUT variants with the cobamide (in words) [5]: partially or entirely lost the ability to use

- activity of WT MMUT with the cobamide (in words) (MMUT WT): active
Compound: C/C1=C2/[N-][C@H]([C@H](CC(N)=O)[C@@]2(C)CCC(=O)NC[C@@H](C)OP(=O)([O-])O[C@H]2[C@@H](O)[C@@H](n3cnc4cccc(N)c43)O[C@@H]2CO)[C@]2(C)N=C(/C(C)=C3N=C(/C=C4N=C1[C@@H](CCC(N)=O)C\4(C)C)[C@@H](CCC(N)=O)[C@]\3(C)CC(N)=O)[C@@H](CCC(N)=O)[C@]2(C)CC(N)=O.[CH2-][C@H]1O[C@@H](n2cnc3c(N)ncnc32)[C@H](O)[C@@H]1O.[Co+3] [K, 7-aminobenzimidazolylcobamide]
- activity of MMUT variants with the cobamide (in words) [5]: partially or entirely lost the ability to use

- activity of WT MMUT with the cobamide (in words) (MMUT WT): active
Compound: adenosyl-5-fluorobenzimidazolylcobamide [compound P]
- activity of MMUT variants with the cobamide (in words) [5]: some variants also had appreciable activity

- activity of WT MMUT with the cobamide (in words) (MMUT WT): No activity
Compound: purinylcobamide
